aDG glyco up: increases alpha dystroglycan glycosylation; Pro5-aDG cells, alpha-DG glycosylation AlphaScreen (IIH6); 0% Pro5, 100% B10-LARGE cell signal; activation, % at 10 µM; hit rate 0.22% among 360,000;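 active = activation of at least 8% versus controls, or a plate z-score of at least 8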;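 note: Pro5 are CHO cells carrying HIG-tagged alpha-DG that lacks glycosylation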
MPTP block: blocks calcium-induced mitochondrial swelling. isolated mouse mitochondria, Ca2+ swelling absorbance, 30 min. inhibition, % at 10 µM. AID 602449. hit rate 1.4% among 360,000;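 active = inhibition of 50% or more, scaled per plate between neutral and stimulator controls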;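 note: 0% = DMSO wells given calcium and 100% = 1 mM EGTA wells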
697 NFkB inh: inhibitors of the PMA/ionomycin-induced NF-kB reporter in 697 B cells. 697 B-cell NF-kB luciferase reporter, 16 h. inhibition, % at 4 µM. hit rate 0.33% among 330,000. AID 435022; in the data active = inhibition above about 35%
Jurkat NFkB inh: lowers PMA/ionomycin-induced NF-kB signal in Jurkat cells. PMA/ionomycin-induced NF-kB luciferase reporter, luminescence. inhibition, % at 4 µM. hit rate 0.53% among 330,000. AID 435003; in the data active = inhibition above about 50%
NR2E3 ag-1: activates human photoreceptor nuclear receptor NR2E3 | hit rate 0.12% among 320,000 | AID 2300 | GST-NR2E3/biotin-RetCOR TR-FRET, 1536-well | inhibition of corepressor binding, % at 4.78 µM | Q9Y5X4;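 active = percent inhibition above the cutoff of mean plus 3 SD of all tested compounds, set per screening campaign, cut at about 20% in these data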;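 note: 0% = DMSO wells and 100% = biotin wells as full block of FRET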
Target sequence (Q9Y5X4 whole entry, looked up): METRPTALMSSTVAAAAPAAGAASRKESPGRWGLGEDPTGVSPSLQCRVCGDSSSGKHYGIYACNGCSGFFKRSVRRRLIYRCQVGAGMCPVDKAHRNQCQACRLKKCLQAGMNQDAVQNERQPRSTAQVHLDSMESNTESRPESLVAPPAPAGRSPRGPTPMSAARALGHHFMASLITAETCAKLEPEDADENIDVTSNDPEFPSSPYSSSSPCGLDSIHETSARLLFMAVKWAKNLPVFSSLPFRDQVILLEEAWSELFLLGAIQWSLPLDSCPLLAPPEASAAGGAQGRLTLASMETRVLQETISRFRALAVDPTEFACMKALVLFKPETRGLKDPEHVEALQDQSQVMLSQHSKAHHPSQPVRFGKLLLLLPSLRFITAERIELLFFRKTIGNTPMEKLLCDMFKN
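System: GST-tagged NR2E3 plus biotinylated RetCOR corepressor; Amount: 1.35 nM GST-tagged NR2E3 final; Dosing: single nominal compound dose of 4.8 µM; Schedule: 5 h incubation at 4 °C; Technique: TR-FRET with europium anti-GST and streptavidin-D2, 340 nm excitation; Controls: biotin wells as high control, 0.6% DMSO wells as low control.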
NR2E3 ag-2: agonists of human NR2E3 nuclear receptor | Q9Y5X4 | hit rate 0.35% among 360,000 | CHO-S Gal4-NCOR/VP16-NR2E3 two-hybrid, luciferase | inhibition of corepressor binding, % at 3.98 µM;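 active = inhibition above the mean of all tested compounds plus 3 SD, cut at about 70% in these data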;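 note: 0% = DMSO with NR2E3 transfected cells and 100% = cells lacking NR2E3 construct; higher means lower luciferase signal from less NR2E3 corepressor binding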
Rh123 counter: Rhodamine 123 counter-screen of mitochondrial pore hits. hit rate 78% among 5,000. AID 624504. shares compounds with MPTP block. inhibition, % at 10 µM. isolated mitochondria, membrane potential, Rhodamine 123 fluorescence; in the data active = inhibition above about 22%;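 note: 0% = DMSO vehicle and 100% = positive control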
MPTP swell DR: dose response confirmation of mitochondrial permeability transition pore inhibitors; hit rate 58% among 780; IC50, µM; isolated mitochondria swelling, absorbance; AID 651561; shares compounds with MPTP block; in the data active = IC50 below about 20 µM
MPTP counter DR: active in counter-screen for permeability transition pore inhibitors. IC50, µM. shares compounds with MPTP block. hit rate 49% among 780. isolated mitochondria counterscreen, fluorescence read-out; in the data active = IC50 below about 80 µM
* = called active by the depositor; i = inactive; x = no result shown. In the library only some 2.4% were active in any assay of this set; here they are far more common.

SMILES	aDG glyco up	MPTP block	697 NFkB inh	Jurkat NFkB inh	NR2E3 ag-1	NR2E3 ag-2	Rh123 counter	others
CCOC(=O)/C(C(=O)Nc1ccc(Br)cc1)=C1/NC(C)(C)Cc2ccccc21	0	101*	7	-26	-1	-22	89*
CSc1nc2c([nH]1)c(=S)n(C)c(=O)n2C	0	-1	x	x	x	33	x
COc1ccc(C(=O)Nc2nc3ccccc3s2)cc1OC	0	0	-141	-69	7	-148	x
O=C(c1ccccc1)c1cc([N+](=O)[O-])ccc1N1CCCC1	0	1	-15	10	0	-9	x
Cc1ccc(C)c(S(=O)(=O)C(C#N)c2nc3ccccc3nc2N2CC(C)OC(C)C2)c1 (stereo unspecified)	0	78*	7	1	0	7	76*
CC(c1nnc(SCC(=O)N(C)C2CCS(=O)(=O)C2)n1-c1ccccc1)N(C)C (stereo unspecified)	0	-1	-9	-4	4	-13	x
CC(C)Sc1nc(-c2cccs2)nc2cc(Cl)ccc12	0	5	x	x	x	5	x
CC(C)CC1(C)N=C(c2ccccc2)C(=S)N1 (stereo unspecified)	0	1	x	x	5	2	x
COc1cnc(-c2ccccn2)nc1Oc1cccc(C(F)(F)F)c1	2	1	-25	-6	2	-2	x
CN(CC(=O)Nc1ccccc1Cl)C(=O)Cn1nnc(-c2ccc(F)cc2)n1	0	-1	12	12	-1	8	x
CCc1nnc(NC(=O)CSc2nnc3c(C)cc4c(C)ccc(C)c4n23)s1	0	-2	-19	32	2	-28	x
Cc1ccc(N(CC(=O)NCCc2ccc(F)cc2)S(=O)(=O)c2ccc(Cl)c([N+](=O)[O-])c2)c(C)c1	0	68*	14	-8	-1	15	70*
Cc1ccc(NC(=O)C2C(c3ccccc3)C2(Cl)Cl)c(C)c1 (stereo unspecified)	0	53*	-1	1	1	16	62*
COC(=O)c1ccc(NC(=O)Nc2ccc([N+](=O)[O-])cc2)cc1	0	94*	2	-8	3	-1	85*
O=[N+]([O-])c1ccc(O)c(/C=N/Nc2ccccc2Cl)c1	0	94*	-63	-21	4	-83	91*
CC(=O)c1ccc(S(=O)(=O)Nc2cccc(-c3ccc4nncn4n3)c2)cc1	0	2	0	-5	5	-15	x
Cc1c(NC(=O)c2ccc(S(=O)(=O)N3CCOCC3)cc2)cccc1[N+](=O)[O-]	0	0	2	-6	0	-16	x
O=[N+]([O-])c1cc(Br)cc(C=Nc2ccc3c(c2)OCO3)c1O	0	75*	7	-9	1	-13	52*
CCOC(=O)c1ccc(NC(=O)Nc2ccc(F)cc2)cc1	1	97*	-29	-44	1	-33	85*
Cc1cccc(C(=O)Nc2sc(-c3ccccc3)cc2C(=O)O)c1	0	21	-68	-40	2	-154	x
O=C(NCc1ccco1)Nc1ccc(OC(F)(F)F)cc1	0	52*	-9	-19	1	-19	80*
COc1ccc(N2CCN(C(=O)NC(=O)c3ccccc3)CC2)cc1	0	0	9	-3	-4	9	x
O=C(CCc1ccccc1)NC(NC(=S)Nc1ccc(Br)cc1)C(Cl)(Cl)Cl (stereo unspecified)	2	81*	-18	-1	4	-27	81*
O=C(NCC1CC1(Cl)Cl)Nc1ccc(Cl)c(Cl)c1 (stereo unspecified)	0	62*	-28	-67	4	-66	95*
O=C(Nc1ccc(Cl)cc1Cl)NC1CCN(S(=O)(=O)c2ccc(F)cc2)CC1	1	96*	7	-12	6	-5	89*
SMILES	aDG glyco up	MPTP block	697 NFkB inh	Jurkat NFkB inh	NR2E3 ag-1	NR2E3 ag-2	Rh123 counter	others
Cc1cccc(C(=O)NN2S(=O)(=O)c3ccccc3S2(=O)=O)c1	0	-3	8	13	3	7	x
CC(C)COC(=O)NCC12C=CC(O1)C1C(=O)N(c3ccc(Cl)cc3)C(=O)C12 (stereo unspecified)	1	85*	12	5	-1	-18	9
C[C@@H]1CN([C@H](C)CO)C(=O)CCCn2cc(nn2)CO[C@H]1CN(C)C(=O)Nc1ccc(C(C)(C)C)cc1	0	-1	x	x	x	-5	x
CCC(=O)c1ccccc1OCCCN1CCC(Cc2ccccc2)CC1	1	69*	-38	10	-1	-3	60*
C(=NN=C(NN=Cc1cccs1)NN=Cc1cccs1)c1cccs1	4	2	x	x	x	7	x
CCCC1=NN2C(=N)/C(=C\c3cc(C)n(-c4cccc(C)c4)c3C)C(=O)N=C2S1	0	52*	20	4	0	-13	5	MPTP swell DR=i;MPTP counter DR=>80
COc1cc2c(cc1OC)CN(C(=O)CN1CCN(S(=O)(=O)c3ccccc3)CC1)CC2	1	-1	12	14	0	-29	x
Cc1cc(C)nc(NC(=O)c2ccc(C)c([N+](=O)[O-])c2)n1	0	-1	-8	-14	1	-23	x
Oc1ccc(C[C@@H]2CNCCN2CCc2cccc3ccccc23)cc1	4	84*	12	23	-3	-2	-14	MPTP swell DR=14*;MPTP counter DR=>80
O=C(NCCN1CCN(C(=O)c2ccc([N+](=O)[O-])cc2)CC1)C(=O)NCc1ccccc1	0	0	-4	8	4	-27	x
O=C(c1ccccc1)N1CCC(c2nc(-c3ccc(S(=O)(=O)NCC4CCCO4)cc3)no2)CC1 (stereo unspecified)	2	53*	-34	25	5	21	62*
O=C(/C=C/c1ccc2c(c1)OCO2)Nc1nc(-c2ccccc2)cs1	0	4	-8	15	2	-25	x
CCCN(CCC)S(=O)(=O)c1ccc(NC(=O)c2cc(C(=O)OC)cc([N+](=O)[O-])c2)cc1	1	88*	-5	26	-1	-6	-9	MPTP swell DR=11*;MPTP counter DR=4.5*
Cn1nc(OC(=O)Nc2cccc(Cl)c2)cc1C(F)(F)F	0	88*	-9	-13	-3	-1	87*
Cc1ccc(F)cc1NCC(=O)Nc1ccc(Br)cc1	0	71*	-7	-45	1	8	72*

Assay outcomes deposited in PubChem by several laboratories.
